Experimental data as given in ChEMBL document CHEMBL4825665, “Effective degradation of EGFRL858R+T790M mutant proteins by CRBN-based PROTACs through both proteosome and autophagy/lysosome degradation systems” (Eur J Med Chem, 2021).

Columns and labels:
PC-9 = experiment: Antiproliferative activity against human PC-9 cells assessed as inhibition of cell growth measured after 72 hrs by CCK-8 assay; format: functional, cell-based; details: PC-9, 72 h
In short: (§1)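 Cells seeded at 3000 cells/well in 96-well plates and treated with graded compound concentrations one day later for 72 h. CCK-8 was added for 1–4 h and absorbance read at 450 nm. Lung cancer lines were kept in RPMI 1640 with 10% fetal calf serum at 37 °C and 5% CO₂.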

[1] = Antiproliferative activity against human PB1 cells assessed as inhibition of cell growth measured after 72 hrs by CCK-8 assay; format: functional, cell-based; details: PB1, 72 h; in short: as §1
NCI-H1975 = experiment: Antiproliferative activity against human NCI-H1975 cells assessed as inhibition of cell growth measured after 72 hrs by CCK-8 assay; format: functional, cell-based; details: NCI-H1975, 72 h; in short: as §1
HEK-293T = experiment: Cytotoxicity against human HEK293T cells assessed as inhibition of cell growth measured after 72 hrs by CCK-8 assay; format: cell-based; in short: as §1
BJ = experiment: Cytotoxicity against human BJ cells assessed as inhibition of cell growth measured after 72 hrs by CCK-8 assay; format: cell-based; in short: as §1
HCC827 = experiment: Antiproliferative activity against human HCC827 cells assessed as inhibition of cell growth measured after 72 hrs by CCK-8 assay; format: functional, cell-based; details: HCC827, 72 h; in short: as §1
A549 = experiment: Antiproliferative activity against human A549 cells assessed as inhibition of cell growth measured after 72 hrs by CCK-8 assay; format: functional, cell-based; details: A549, 72 h; in short: as §1
BaF3 = experiment: Antiproliferative activity against mouse BaF3 cells assessed as inhibition of cell growth measured after 72 hrs by CCK-8 assay; format: functional, cell-based; details: BaF3, 72 h; in short: as §1

IC50 (PC-9) [nM]	IC50 (NCI-H1975) [nM]	IC50 (HCC827) [nM]	IC50 (A549) [nM]	IC50 (BaF3) [nM]	SMILES	IC50 [1] [nM]	IC50 (HEK-293T) [nM]	IC50 (BJ) [nM]
0.452	35.4	–	–	–	C=CC(=O)Nc1cc2c(Nc3ccc(F)c(Cl)c3)ncnc2cc1OCCCN1CCN(C(=O)CCCCNc2cccc3c2C(=O)N(C2CCC(=O)NC2=O)C3=O)CC1 (stereo not drawn)	122	> 10000	> 10000
1.38	209	–	–	–	C=CC(=O)Nc1cc2c(Nc3ccc(F)c(Cl)c3)ncnc2cc1OCCCN1CCN(C(=O)CCCNc2cccc3c2C(=O)N(C2CCC(=O)NC2=O)C3=O)CC1 (stereo not drawn)	146	14700	> 10000
0.977	110	–	–	–	C=CC(=O)Nc1cc2c(Nc3ccc(F)c(Cl)c3)ncnc2cc1OCCCN1CCN(C(=O)CCNc2cccc3c2C(=O)N(C2CCC(=O)NC2=O)C3=O)CC1 (stereo not drawn)	163	> 10000	> 10000
1.11	162	–	–	–	C=CC(=O)Nc1cc2c(Nc3ccc(F)c(Cl)c3)ncnc2cc1OCCCN1CCNCC1	33.4	21800	2740
5	234	–	–	–	C=CC(=O)Nc1cc2c(Nc3ccc(F)c(Cl)c3)ncnc2cc1OCCCN1CCN(C(=O)CNc2cccc3c2C(=O)N(C2CCC(=O)NC2=O)C3=O)CC1 (stereo not drawn)	190	> 10000	> 10000
0.859	11.3	0.378	7160	9.2	C=CC(=O)Nc1cc2c(Nc3ccc(F)c(Cl)c3)ncnc2cc1OCCCN1CCOCC1 [CANERTINIB]	70.2	6000	5610
